# From ChEMBL document CHEMBL4145582, “Cytotoxic and Antibacterial Eremophilane Sesquiterpenes from the Marine-Derived Fungus Cochliobolus lunatus SCSIO41401” (J Nat Prod, 2018)
# The source made the active and inactive calls. The rule behind the calls is not given here.
# Assays:
# Staphylococcus aureus = assay: Antimicrobial activity against Staphylococcus aureus subsp. aureus Rosenbach ATCC 25923 after 24 hrs by serial dilution method; type: functional; conditions: for MIC: Rosenbach ATCC 25923, 24 h
# Method in brief: (§1)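 Serial broth dilution in 96-well microtiter plates. Compounds and controls are dissolved in DMSO as stock. Bacteria are grown overnight at 37 °C, then diluted to 10^6 cfu/mL. E. coli and S. aureus are grown in Luria–Bertani broth. P. multocida and E. rhusiopathiae are grown in trypticase soy broth with 10% calf serum. Plates are incubated at 37 °C for 24 h and read at 630 nm.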
# [1] = test system: Erysipelothrix rhusiopathiae; assay: Antimicrobial activity against Erysipelothrix rhusiopathiae ATCC 19414 after 24 hrs by serial dilution method; type: functional; conditions: for MIC: ATCC 19414, 24 h; method in brief: as §1
# Pasteurella multocida = assay: Antimicrobial activity against Pasteurella multocida subsp. multocida ATCC 43137 after 24 hrs by serial dilution method; type: functional; conditions: for MIC: ATCC 43137, 24 h; method in brief: as §1
# ACHN = assay: Cytotoxicity against human ACHN cells after 72 hrs by CCK8 assay; type: functional, cell-based
# Method in brief: (§2)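 Renal cancer lines ACHN, 786-O and OS-RC-2; cell viability read by CCK-8 assay, with sorafenib as positive control.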
# 786-0 = assay: Cytotoxicity against human 786-O cells after 72 hrs by CCK8 assay; type: functional, cell-based; conditions: for IC50: 786-0, 72 h; method in brief: as §2
# OS-RC-2 = assay: Cytotoxicity against human OS-RC2 cells after 72 hrs by CCK8 assay; type: functional, cell-based; conditions: for IC50: OS-RC-2, 72 h; method in brief: as §2
# HepG2 = assay: Cytotoxicity against human HepG2 cells after 6 days by MTT assay; type: functional, cell-based; conditions: for IC50: HepG2, 144 h
# Method in brief: (§3)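 HepG-2 and SGC7901 cells; growth inhibition read by MTT method, with 5-fluorouracil as positive control.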
# SGC-7901 = assay: Cytotoxicity against human SGC7901 cells after 6 days by MTT assay; type: functional, cell-based; conditions: for IC50: SGC-7901, 144 h; method in brief: as §3
# Escherichia coli = assay: Antimicrobial activity against Escherichia coli ATCC 25922 after 24 hrs by serial dilution method; type: functional; conditions: for MIC: ATCC 25922, 24 h; method in brief: as §1
smiles,measurement,setting,value
CC1(C)S[C@@H]2[C@H](NC(=O)Cc3ccccc3)C(=O)N2[C@H]1C(=O)O [PENICILLIN G],MIC,Staphylococcus aureus,13 µg/mL
same,MIC,[1],13 µg/mL
same,MIC,Pasteurella multocida,13 µg/mL
Cc1cc(=O)c2c(C)cc(O)cc2o1,Activity,ACHN,inactive
same,Activity,786-0,inactive
same,Activity,OS-RC-2,inactive
same,Activity,HepG2,inactive
same,Activity,SGC-7901,inactive
same,Activity,Escherichia coli,inactive
same,Activity,Staphylococcus aureus,inactive
same,Activity,[1],inactive
same,Activity,Pasteurella multocida,inactive
CC[C@@H]1OC(=O)c2c1ccc(O)c2O,IC50,ACHN,> 50 µM
same,IC50,786-0,> 50 µM
same,IC50,OS-RC-2,> 50 µM
same,IC50,HepG2,> 50 µM
same,IC50,SGC-7901,> 50 µM
same,MIC,Escherichia coli,> 100 µg/mL
same,MIC,Staphylococcus aureus,> 100 µg/mL
same,MIC,[1],> 100 µg/mL
same,MIC,Pasteurella multocida,> 100 µg/mL
CC[C@@H]1OC(=O)c2cc(O)ccc21,IC50,ACHN,> 50 µM
same,IC50,786-0,> 50 µM
same,IC50,OS-RC-2,> 50 µM
same,IC50,HepG2,> 50 µM
same,IC50,SGC-7901,> 50 µM
same,MIC,Escherichia coli,> 100 µg/mL
same,MIC,Staphylococcus aureus,> 100 µg/mL
same,MIC,[1],> 100 µg/mL
same,MIC,Pasteurella multocida,> 100 µg/mL
CC[C@@H]1OC(=O)c2cc(O)c(O)cc21,IC50,ACHN,34 µM
same,IC50,786-0,28 µM
same,IC50,OS-RC-2,> 50 µM
same,IC50,HepG2,> 50 µM
same,IC50,SGC-7901,> 50 µM
same,MIC,Escherichia coli,> 100 µg/mL
same,MIC,Staphylococcus aureus,> 100 µg/mL
same,MIC,[1],> 100 µg/mL
same,MIC,Pasteurella multocida,> 100 µg/mL
C=C(CO)[C@]1(O)C[C@@]2(C)C(=CC1=O)C=CC[C@@H]2C,IC50,ACHN,> 50 µM
same,IC50,786-0,> 50 µM
same,IC50,OS-RC-2,> 50 µM
same,IC50,HepG2,> 50 µM
same,IC50,SGC-7901,> 50 µM
same,MIC,Escherichia coli,> 100 µg/mL
same,MIC,Staphylococcus aureus,> 100 µg/mL
same,MIC,[1],> 100 µg/mL
same,MIC,Pasteurella multocida,> 100 µg/mL
CN[C@@H]1[C@H](O[C@H]2[C@H](O[C@H]3[C@H](O)[C@@H](O)[C@H](N=C(N)N)[C@@H](O)[C@@H]3N=C(N)N)O[C@@H](C)[C@]2(O)C=O)O[C@@H](CO)[C@H](O)[C@H]1O [STREPTOMYCIN],MIC,Escherichia coli,25 µg/mL
